# According to ChEMBL document CHEMBL3352384, “Synthesis and biological activity of new salicylanilide N,N-disubstituted carbamates and thiocarbamates” (Bioorg Med Chem, 2014):
# System: not listed separately
# Assay: Selectivity index, ratio of IC50 for human HepG2 cells to MIC for Trichophyton mentagrophytes 445
# Details: not given
row,SMILES,Selectivity Index
1,CN(C)C(=O)Oc1ccc(Cl)cc1C(=O)Nc1ccc(F)cc1,3.6

# System: Mycobacterium avium
# Assay: Antimycobacterial activity against Isoniazid, rifampicin, ofloxacin and ethambutol-resistant Mycobacterium avium 330/88 assessed as complete growth inhibition after 21 days
# Format: functional
# Details: 330/88, 504 h
# Outline: (§1)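 M. tuberculosis 331/88 (H37Rv) inoculum diluted 10-3, M. avium 330/88 diluted 10-5. MIC is the lowest concentration giving complete growth inhibition. Isoniazid and p-aminosalicylic acid as references. Quadruplicate, repeated twice.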
row,SMILES,MIC [µM]
1,CN(C)C(=O)Oc1ccc(Cl)cc1C(=O)Nc1ccc(F)cc1,125

# System: Mycobacterium kansasii
# Assay: Antimycobacterial activity against Mycobacterium kansasii 235/80 assessed as complete growth inhibition after 7 days
# Format: functional
# Details: 235/80, 168 h
# Outline: (§2)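 Dilutions of M. kansasii inoculum were 10-4 for strain 235/80 and 10-5 for clinical isolate 6509/96. MIC was the lowest concentration giving complete growth inhibition, run in quadruplicate and repeated twice.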
row,SMILES,MIC [µM]
1,CN(C)C(=O)Oc1ccc(Cl)cc1C(=O)Nc1ccc(F)cc1,62.5

# System: Mycobacterium kansasii
# Assay: Antimycobacterial activity against clinical isolate Mycobacterium kansasii 6509/96 assessed as complete growth inhibition after 14 days
# Format: functional
# Details: 6509/96, 336 h
# Outline: as §2
row,SMILES,MIC [µM]
1,CN(C)C(=O)Oc1ccc(Cl)cc1C(=O)Nc1ccc(F)cc1,125

# System: Trichophyton mentagrophytes
# Assay: Antimicrobial activity against Trichophyton mentagrophytes 445 after 72 hrs by microdilution method
# Format: functional
# Details: Trichophyton mentagrophytes, 445, 72 h
# Outline: (§3)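 Broth microdilution in RPMI 1640 with glutamine, with fluconazole and amphotericin B as references. For filamentous fungi, MIC is expressed as the IC50, i.e. the concentration giving 50% growth reduction versus control. Each determination was done twice.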
row,SMILES,MIC [µM]
1,CN(C)C(=O)Oc1ccc(Cl)cc1C(=O)Nc1ccc(F)cc1,125

# System: Mycobacterium kansasii
# Assay: Antimycobacterial activity against Mycobacterium kansasii 235/80 assessed as complete growth inhibition after 21 days
# Format: functional
# Details: 235/80, 504 h
# Outline: as §2
row,SMILES,MIC [µM]
1,CN(C)C(=O)Oc1ccc(Cl)cc1C(=O)Nc1ccc(F)cc1,125

# System: Mycobacterium tuberculosis
# Assay: Antimycobacterial activity against Mycobacterium tuberculosis H37Rv 331/88 assessed as complete growth inhibition after 21 days
# Format: functional
# Details: H37Rv 331/88, 504 h
# Outline: as §1
row,SMILES,MIC [µM]
1,CN(C)C(=O)Oc1ccc(Cl)cc1C(=O)Nc1ccc(F)cc1,32

# System: Mycobacterium tuberculosis
# Assay: Antimycobacterial activity against Mycobacterium tuberculosis H37Rv 331/88 assessed as complete growth inhibition after 14 days
# Format: functional
# Details: H37Rv 331/88, 336 h
# Outline: as §1
row,SMILES,MIC [µM]
1,CN(C)C(=O)Oc1ccc(Cl)cc1C(=O)Nc1ccc(F)cc1,32

# System: Staphylococcus epidermidis
# Assay: Antimicrobial activity against Staphylococcus epidermidis H 6966/08 after 24 hrs by microdilution method
# Format: functional
# Details: H 6966/08, 24 h
# Outline: (§4)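 Broth microdilution in Mueller-Hinton broth, compounds dissolved in DMSO, final concentrations 500 to 0.49 µM. Benzylpenicillin and bacitracin were run as comparators. MIC was taken as 95% (IC95) or greater growth reduction versus control. Each determination was done twice.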
row,SMILES,MIC [µM]
1,CN(C)C(=O)Oc1ccc(Cl)cc1C(=O)Nc1ccc(F)cc1,> 125

# System: Staphylococcus aureus
# Assay: Antimicrobial activity against Staphylococcus aureus CCM 4516/08 after 24 hrs by microdilution method
# Format: functional
# Details: CCM 4516/08, 24 h
# Outline: (§5)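 Mueller-Hinton broth microdilution; compounds dissolved in DMSO, final concentrations 500 to 0.49 µM. […] Benzylpenicillin and bacitracin as comparators. Each determination done twice.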
row,SMILES,MIC [µM]
1,CN(C)C(=O)Oc1ccc(Cl)cc1C(=O)Nc1ccc(F)cc1,125

# System: Mycobacterium kansasii
# Assay: Antimycobacterial activity against Mycobacterium kansasii 235/80 assessed as complete growth inhibition after 14 days
# Format: functional
# Details: 235/80, 336 h
# Outline: as §2
row,SMILES,MIC [µM]
1,CN(C)C(=O)Oc1ccc(Cl)cc1C(=O)Nc1ccc(F)cc1,125

# System: Staphylococcus aureus
# Assay: Antimicrobial activity against methicillin-resistant Staphylococcus aureus H 5996/08 after 48 hrs by microdilution method
# Format: functional
# Details: H 5996/08, 48 h
# Outline: as §5
row,SMILES,MIC [µM]
1,CN(C)C(=O)Oc1ccc(Cl)cc1C(=O)Nc1ccc(F)cc1,> 125

# System: not listed separately
# Assay: Selectivity index, ratio of IC50 for human HepG2 cells to MIC for methicillin-resistant Staphylococcus aureus H 5996/08
# Details: not given
# Outline: (§6)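 Selectivity index = HepG2 IC50 / MIC. HepG2 cells (passage 3–4) grown in Eagle's MEM with 10% FBS, L-glutamine and non-essential amino acids. Compounds added from DMSO, eight concentrations in triplicate, tetrazolium-reduction colorimetric read-out. IC50 is the concentration reducing viability to 50% of control; 10% DMSO as 0% viability.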
row,SMILES,Selectivity Index
1,CN(C)C(=O)Oc1ccc(Cl)cc1C(=O)Nc1ccc(F)cc1,<=3.6

# System: Enterococcus sp.
# Assay: Antimicrobial activity against Enterococcus sp. J 14365/08 after 48 hrs by microdilution method
# Format: functional
# Details: J 14365/08, 48 h
# Outline: as §4
row,SMILES,MIC [µM]
1,CN(C)C(=O)Oc1ccc(Cl)cc1C(=O)Nc1ccc(F)cc1,> 125

# System: Staphylococcus aureus
# Assay: Antimicrobial activity against Staphylococcus aureus CCM 4516/08 after 48 hrs by microdilution method
# Format: functional
# Details: CCM 4516/08, 48 h
# Outline: as §5
row,SMILES,MIC [µM]
1,CN(C)C(=O)Oc1ccc(Cl)cc1C(=O)Nc1ccc(F)cc1,> 125

# System: Staphylococcus epidermidis
# Assay: Antimicrobial activity against Staphylococcus epidermidis H 6966/08 after 48 hrs by microdilution method
# Format: functional
# Details: H 6966/08, 48 h
# Outline: as §4
row,SMILES,MIC [µM]
1,CN(C)C(=O)Oc1ccc(Cl)cc1C(=O)Nc1ccc(F)cc1,> 125

# System: Mycobacterium avium
# Assay: Antimycobacterial activity against Isoniazid, rifampicin, ofloxacin and ethambutol-resistant Mycobacterium avium 330/88 assessed as complete growth inhibition after 14 days
# Format: functional
# Details: 330/88, 336 h
# Outline: as §1
row,SMILES,MIC [µM]
1,CN(C)C(=O)Oc1ccc(Cl)cc1C(=O)Nc1ccc(F)cc1,125

# System: Trichophyton mentagrophytes
# Assay: Antimicrobial activity against Trichophyton mentagrophytes 445 after 120 hrs by microdilution method
# Format: functional
# Details: Trichophyton mentagrophytes, 445, 120 h
# Outline: as §3
row,SMILES,MIC [µM]
1,CN(C)C(=O)Oc1ccc(Cl)cc1C(=O)Nc1ccc(F)cc1,125

# System: not listed separately
# Assay: Selectivity index, ratio of IC50 for human HepG2 cells to MIC for Mycobacterium tuberculosis H37Rv
# Format: toxicity, cell-based
# Details: read-out: Selectivity Index
# Outline: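 Selectivity index = HepG2 IC50 / MIC. HepG2 cells (passage 3–4) grown in Eagle's MEM with 10% FBS, L-glutamine and non-essential amino acids. Compounds added from DMSO, eight concentrations in triplicate, tetrazolium-reduction colorimetric read-out.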
row,SMILES,selectivity ratio
1,CN(C)C(=O)Oc1ccc(Cl)cc1C(=O)Nc1ccc(F)cc1,14

# System: Mycobacterium kansasii
# Assay: Antimycobacterial activity against clinical isolate Mycobacterium kansasii 6509/96 assessed as complete growth inhibition after 7 days
# Format: functional
# Details: 6509/96, 168 h
# Outline: as §2
row,SMILES,MIC [µM]
1,CN(C)C(=O)Oc1ccc(Cl)cc1C(=O)Nc1ccc(F)cc1,62.5

# System: Staphylococcus aureus
# Assay: Antimicrobial activity against methicillin-resistant Staphylococcus aureus H 5996/08 after 24 hrs by microdilution method
# Format: functional
# Details: H 5996/08, 24 h
# Outline: as §5
row,SMILES,MIC [µM]
1,CN(C)C(=O)Oc1ccc(Cl)cc1C(=O)Nc1ccc(F)cc1,> 125

# System: HepG2
# Assay: Cytotoxicity against human HepG2 cells assessed as reduction in cell viability after 24 hrs by MTS assay
# Format: cell-based
# Details: HepG2, 24 h
# Outline: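 HepG2 hepatocellular carcinoma cells (passage 3–4) were grown in Eagle's MEM with 10% FBS, 1% L-glutamine and non-essential amino acids. Compounds were added from DMSO at eight concentrations in triplicate, with 10% DMSO as the 0% viability control. Viability was read by tetrazolium salt reduction (CellTiter 96 AQueous One). IC50 is the concentration reducing viability to 50% of control.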
row,SMILES,IC50 [µM]
1,CN(C)C(=O)Oc1ccc(Cl)cc1C(=O)Nc1ccc(F)cc1,444

# System: not listed separately
# Assay: Inhibition of Mycobacterium tuberculosis H37Rv isocitrate lyase assessed as glyoxylate phenyl hydrazone formation at 10 uM
# Details: not given
row,SMILES,inhibition [%]
1,CN(C)C(=O)Oc1ccc(Cl)cc1C(=O)Nc1ccc(F)cc1,8

# System: Mycobacterium kansasii
# Assay: Antimycobacterial activity against clinical isolate Mycobacterium kansasii 6509/96 assessed as complete growth inhibition after 21 days
# Format: functional
# Details: 6509/96, 504 h
# Outline: as §2
row,SMILES,MIC [µM]
1,CN(C)C(=O)Oc1ccc(Cl)cc1C(=O)Nc1ccc(F)cc1,125

# System: not listed separately
# Assay: Selectivity index, ratio of IC50 for human HepG2 cells to MIC for atypical mycobacteria
# Details: not given
# Outline: as §6
row,SMILES,Selectivity Index
1,CN(C)C(=O)Oc1ccc(Cl)cc1C(=O)Nc1ccc(F)cc1,3.6

# System: Enterococcus sp.
# Assay: Antimicrobial activity against Enterococcus sp. J 14365/08 after 24 hrs by microdilution method
# Format: functional
# Details: J 14365/08, 24 h
# Outline: as §4
row,SMILES,MIC [µM]
1,CN(C)C(=O)Oc1ccc(Cl)cc1C(=O)Nc1ccc(F)cc1,125
